Values after ≈ are worked out from the molar mass of the structure shown. Active and inactive are the calls of the source. The rule behind the calls is not given here.
Assays:
Staphylococcus aureus = assay: Antibacterial activity against Staphylococcus aureus ATCC 29213; assay type: functional
Procedure, shortened: (§1)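 MIC determined following NCCLS guidelines.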

Enterococcus faecium = assay: Antibacterial activity against Enterococcus faecium CT26; assay type: functional; procedure, shortened: as §1
[1] = tested on: Staphylococcus epidermidis; assay: Antibacterial activity against Staphylococcus epidermidis ATCC 12228; assay type: functional; procedure, shortened: as §1
Moraxella catarrhalis = assay: Antibacterial activity against Moraxella catarrhalis; assay type: functional; procedure, shortened: as §1
Bacillus subtilis = assay: Antibacterial activity against Bacillus subtilis ATCC 23857; assay type: functional; procedure, shortened: as §1
Enterococcus faecalis = assay: Antibacterial activity against Enterococcus faecalis ATCC 29212; assay type: functional; procedure, shortened: as §1
Bacillus anthracis = assay: Antibacterial activity against Bacillus anthracis; assay type: functional
Procedure, shortened: (§2)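 MIC read-out, determined according to NCCLS guidelines.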

Francisella tularensis = assay: Antibacterial activity against Francisella tularensis; assay type: functional; procedure, shortened: as §2
[2] = tested on: Mycobacterium tuberculosis; assay: Antibacterial activity against Mycobacterium tuberculosis H37Rv; assay type: functional; procedure, shortened: as §2
[3] = tested on: Yersinia pseudotuberculosis; assay: Antibacterial activity against Yersinia pseudotuberculosis ATCC 29833; assay type: functional; procedure, shortened: as §2
Haemophilus influenzae = assay: Antibacterial activity against Haemophilus influenzae ATCC 4976; assay type: functional; procedure, shortened: as §1
Caulobacter vibrioides [4] = assay: Inhibition of Caulobacter crescentus DNA methyltransferase CcrM assessed as transfer of [3H-Me] to DNA at 100 uM relative to control
Procedure, shortened: (§3)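 Inhibitor at 100 uM; methyl transfer from [3H-Me]-AdoMet to DNA substrate measured, expressed as percent of activity without inhibitor.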

Caulobacter vibrioides [5] = assay: Antibacterial activity against Caulobacter crescentus after 18 hrs; assay type: functional
Escherichia coli = assay: Inhibition of Escherichia coli DNA methyltransferase Dam assessed as transfer of [3H-Me] to DNA at 100 uM relative to control; procedure, shortened: as §3
[6] = target: T1, Demethylmenaquinone methyltransferase (Bacillus subtilis (strain 168)) (UniProt P31113); assay: Inhibition of Bacillus subtilis MenH methyltransferase assessed as {3H-Me] to DNA at 100 uM relative control
T1 sequence (whole entry): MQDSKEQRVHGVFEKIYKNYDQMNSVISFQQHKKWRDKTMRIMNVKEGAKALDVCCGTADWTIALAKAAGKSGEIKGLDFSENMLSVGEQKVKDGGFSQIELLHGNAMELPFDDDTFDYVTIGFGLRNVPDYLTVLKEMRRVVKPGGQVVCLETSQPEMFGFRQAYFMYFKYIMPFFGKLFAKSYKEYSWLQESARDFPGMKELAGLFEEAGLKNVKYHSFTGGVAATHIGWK
Procedure, shortened: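 Lysate of E. coli JM109 overexpressing B. subtilis MenH (IPTG 1 mM induction, sonicated) in 0.1 M Tris-HCl pH 8.0, 10 mM MgCl2, 10 mM DTT, 1 uM FPP, 1 uM 1,4-dihydroxy-2-naphthoic acid, 1 uM IPP, 20 uM AdoMet plus [3H]-AdoMet; inhibitor 100 uM final; 37 °C 1 h; acid-methanol quench, hexane/2-propanol extraction, scintillation counting; triplicate; % of no-inhibitor activity.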

Work on `C=CB(Oc1cccc2cccnc12)c1cccc(C#N)c1` yielded an MIC (Staphylococcus aureus) of 1 µg/mL (≈ 3.52 µM), an MIC (Enterococcus faecium) of 2 µg/mL (≈ 7.04 µM) and an MIC [1] of 1 µg/mL (≈ 3.52 µM). It also gave an MIC (Moraxella catarrhalis) of 2 µg/mL (≈ 7.04 µM), an MIC (Bacillus subtilis) of 4 µg/mL (≈ 14.1 µM) and an MIC (Enterococcus faecalis) of 8 µg/mL (≈ 28.2 µM). For the same compound, the MIC (Bacillus anthracis) was 8 µg/mL (≈ 28.2 µM), the MIC (Francisella tularensis) was 8 µg/mL (≈ 28.2 µM) and the MIC [2] was 0.62 µg/mL (≈ 2.18 µM). It also gave an MIC [3] of 32 µg/mL (≈ 113 µM) and an MIC (Haemophilus influenzae) of 2 µg/mL (≈ 7.04 µM).
`C=CB(Oc1cccc2cccnc12)c1ccc(F)c(Cl)c1` showed an MIC (Staphylococcus aureus) of 2 µg/mL (≈ 6.42 µM), an MIC (Enterococcus faecium) of 2 µg/mL (≈ 6.42 µM) and an MIC [1] of 1 µg/mL (≈ 3.21 µM). The MIC (Moraxella catarrhalis) was 2 µg/mL (≈ 6.42 µM), the MIC (Bacillus subtilis) was 4 µg/mL (≈ 12.8 µM) and the MIC (Enterococcus faecalis) was 32 µg/mL (≈ 103 µM). It also gave an MIC [2] of 0.62 µg/mL (≈ 1.99 µM), an MIC [3] of 32 µg/mL (≈ 103 µM) and an MIC (Haemophilus influenzae) of 4 µg/mL (≈ 12.8 µM).
In the case of `Clc1cccc(B(Oc2cccc3cccnc23)c2cccc(Cl)c2)c1`, the MIC (Staphylococcus aureus) is reported as 1 µg/mL (≈ 2.65 µM), the MIC (Enterococcus faecium) is reported as 4 µg/mL (≈ 10.6 µM) and the MIC [1] is reported as 2 µg/mL (≈ 5.29 µM). The MIC (Moraxella catarrhalis) was 2 µg/mL (≈ 5.29 µM), the MIC (Bacillus subtilis) was 2 µg/mL (≈ 5.29 µM) and the Activity (Caulobacter vibrioides [4]) was “Active”. The MIC (Enterococcus faecalis) was 32 µg/mL (≈ 84.6 µM), the MIC (Bacillus anthracis) was 6.25 µg/mL (≈ 16.5 µM) and the MIC (Francisella tularensis) was 0.01 µg/mL (≈ 0.0265 µM). It also gave an MIC [2] of 0.62 µg/mL (≈ 1.64 µM), an MIC [3] of 32 µg/mL (≈ 84.6 µM) and an MIC (Haemophilus influenzae) of 8 µg/mL (≈ 21.2 µM).
Work on `Cc1ccc2cccc(OB(c3ccc(Cl)cc3)c3ccc(Cl)cc3)c2n1` yielded an MIC (Staphylococcus aureus) of 16 µg/mL (≈ 40.8 µM), an MIC (Enterococcus faecium) of 16 µg/mL (≈ 40.8 µM) and an MIC [1] of 8 µg/mL (≈ 20.4 µM). The MIC (Caulobacter vibrioides [5]) was 2 µg/mL (≈ 5.1 µM), the Activity (Caulobacter vibrioides [4]) was “Active” and the MIC (Enterococcus faecalis) was 32 µg/mL (≈ 81.6 µM). The MIC (Francisella tularensis) was 6 µg/mL (≈ 15.3 µM).
`C=CB(Oc1cccc2cccnc12)c1ccc(Cl)cc1` showed an MIC (Staphylococcus aureus) of 2 µg/mL (≈ 6.81 µM), an MIC (Enterococcus faecium) of 4 µg/mL (≈ 13.6 µM) and an MIC [1] of 1 µg/mL (≈ 3.41 µM). For the same compound, the MIC (Moraxella catarrhalis) was 1 µg/mL (≈ 3.41 µM), the MIC (Bacillus subtilis) was 4 µg/mL (≈ 13.6 µM) and the MIC (Enterococcus faecalis) was > 64 µg/mL. It also gave an MIC [2] of 0.62 µg/mL (≈ 2.11 µM), an MIC [3] of 32 µg/mL (≈ 109 µM) and an MIC (Haemophilus influenzae) of 2 µg/mL (≈ 6.81 µM).
With `C=CB(Oc1cccc2cccnc12)c1ccccc1Cl` the MIC (Staphylococcus aureus) was 2 µg/mL (≈ 6.81 µM), the MIC (Enterococcus faecium) was 2 µg/mL (≈ 6.81 µM) and the MIC [1] was 1 µg/mL (≈ 3.41 µM). For the same compound, the MIC (Moraxella catarrhalis) was 1 µg/mL (≈ 3.41 µM), the MIC (Bacillus subtilis) was 4 µg/mL (≈ 13.6 µM) and the MIC (Enterococcus faecalis) was 64 µg/mL (≈ 218 µM). For the same compound, the MIC (Francisella tularensis) was 16 µg/mL (≈ 54.5 µM), the MIC [2] was 0.31 µg/mL (≈ 1.06 µM) and the MIC [3] was 32 µg/mL (≈ 109 µM). The MIC (Haemophilus influenzae) was 2 µg/mL (≈ 6.81 µM).
In the case of `Clc1ccc(C(Oc2cccc3cccnc23)c2ccc(Cl)cc2)cc1`, the MIC (Staphylococcus aureus) is reported as > 64 µg/mL, the MIC (Enterococcus faecium) is reported as > 64 µg/mL and the MIC [1] is reported as > 64 µg/mL. The MIC (Bacillus subtilis) was > 64 µg/mL, the Activity (Caulobacter vibrioides [4]) was “inactive” and the MIC (Enterococcus faecalis) was > 64 µg/mL. For the same compound, the MIC [2] was > 5 µg/mL, the MIC [3] was > 64 µg/mL and the Activity (Escherichia coli) was “inactive”. For the same compound, the MIC (Haemophilus influenzae) was > 64 µg/mL.
With `C=CB(Oc1cccc2cccnc12)c1cccc(Cl)c1` the MIC (Staphylococcus aureus) was 2 µg/mL (≈ 6.81 µM), the inhibition [6] was 50% and the MIC (Enterococcus faecium) was 4 µg/mL (≈ 13.6 µM). The MIC [1] was 1 µg/mL (≈ 3.41 µM), the MIC (Moraxella catarrhalis) was 4 µg/mL (≈ 13.6 µM) and the MIC (Bacillus subtilis) was 4 µg/mL (≈ 13.6 µM). For the same compound, the MIC (Enterococcus faecalis) was 64 µg/mL (≈ 218 µM), the MIC (Bacillus anthracis) was 8 µg/mL (≈ 27.3 µM) and the MIC [2] was 0.62 µg/mL (≈ 2.11 µM). It also gave an MIC [3] of 16 µg/mL (≈ 54.5 µM) and an MIC (Haemophilus influenzae) of 4 µg/mL (≈ 13.6 µM).
In the case of `C=CB(Oc1cccc2cccnc12)c1cccc(F)c1`, the MIC (Staphylococcus aureus) is reported as 2 µg/mL (≈ 7.22 µM), the MIC (Enterococcus faecium) is reported as 2 µg/mL (≈ 7.22 µM) and the MIC [1] is reported as 1 µg/mL (≈ 3.61 µM). For the same compound, the MIC (Moraxella catarrhalis) was 1 µg/mL (≈ 3.61 µM), the MIC (Bacillus subtilis) was 2 µg/mL (≈ 7.22 µM) and the MIC (Enterococcus faecalis) was > 64 µg/mL. For the same compound, the MIC (Bacillus anthracis) was 8 µg/mL (≈ 28.9 µM), the MIC (Francisella tularensis) was 16 µg/mL (≈ 57.7 µM) and the MIC [2] was 0.31 µg/mL (≈ 1.12 µM). For the same compound, the MIC [3] was 32 µg/mL (≈ 115 µM) and the MIC (Haemophilus influenzae) was 2 µg/mL (≈ 7.22 µM).
In the case of `Clc1ccc(B(Oc2ccc(Cl)c3cccnc23)c2ccc(Cl)cc2)cc1`, the MIC (Staphylococcus aureus) is reported as 0.5 µg/mL (≈ 1.21 µM), the MIC (Enterococcus faecium) is reported as 2 µg/mL (≈ 4.85 µM) and the MIC [1] is reported as 0.25 µg/mL (≈ 0.606 µM). The MIC (Moraxella catarrhalis) was ≤ 0.125 µg/mL, the MIC (Caulobacter vibrioides [5]) was 2.6 µg/mL (≈ 6.3 µM) and the MIC (Bacillus subtilis) was 32 µg/mL (≈ 77.6 µM). The Activity (Caulobacter vibrioides [4]) was “Active”, the MIC (Enterococcus faecalis) was 32 µg/mL (≈ 77.6 µM) and the MIC (Bacillus anthracis) was 5.3 µg/mL (≈ 12.8 µM). It also gave an MIC (Francisella tularensis) of 0.01 µg/mL (≈ 0.0242 µM), an MIC [2] of 0.62 µg/mL (≈ 1.5 µM) and an MIC [3] of 8 µg/mL (≈ 19.4 µM). For the same compound, the MIC (Haemophilus influenzae) was 0.25 µg/mL (≈ 0.606 µM).
In the case of `Fc1ccc(B(Oc2cccc3cccnc23)c2ccc(F)cc2)cc1`, the MIC (Staphylococcus aureus) is reported as 4 µg/mL (≈ 11.6 µM), the MIC (Enterococcus faecium) is reported as 32 µg/mL (≈ 92.7 µM) and the MIC [1] is reported as 2 µg/mL (≈ 5.79 µM). It also gave an MIC (Moraxella catarrhalis) of 2 µg/mL (≈ 5.79 µM), an MIC (Caulobacter vibrioides [5]) of 12.5 µg/mL (≈ 36.2 µM) and an MIC (Enterococcus faecalis) of 32 µg/mL (≈ 92.7 µM). For the same compound, the MIC [2] was 0.62 µg/mL (≈ 1.8 µM) and the MIC (Haemophilus influenzae) was 4 µg/mL (≈ 11.6 µM).
Work on `Clc1ccc(B(Oc2cccc3cccnc23)c2ccc(Cl)cc2)cc1` yielded an MIC (Staphylococcus aureus) of 2 µg/mL (≈ 5.29 µM), an MIC (Enterococcus faecium) of 4 µg/mL (≈ 10.6 µM) and an MIC [1] of 2 µg/mL (≈ 5.29 µM). It also gave an MIC (Moraxella catarrhalis) of 2 µg/mL (≈ 5.29 µM), an MIC (Caulobacter vibrioides [5]) of 4 µg/mL (≈ 10.6 µM) and an MIC (Bacillus subtilis) of 2 µg/mL (≈ 5.29 µM). For the same compound, the Activity (Caulobacter vibrioides [4]) was “Active”, the MIC (Enterococcus faecalis) was 4 µg/mL (≈ 10.6 µM) and the MIC (Bacillus anthracis) was 6.25 µg/mL (≈ 16.5 µM). For the same compound, the MIC (Francisella tularensis) was 0.03 µg/mL (≈ 0.0794 µM), the MIC [2] was 0.31 µg/mL (≈ 0.82 µM) and the MIC [3] was 64 µg/mL (≈ 169 µM). For the same compound, the MIC (Haemophilus influenzae) was 8 µg/mL (≈ 21.2 µM).
With `C=CB(Oc1cccc2cccnc12)c1ccccc1` the MIC (Staphylococcus aureus) was 2 µg/mL (≈ 7.72 µM), the MIC (Enterococcus faecium) was 4 µg/mL (≈ 15.4 µM) and the MIC [1] was 1 µg/mL (≈ 3.86 µM). For the same compound, the MIC (Moraxella catarrhalis) was 2 µg/mL (≈ 7.72 µM), the MIC (Enterococcus faecalis) was > 64 µg/mL and the MIC [3] was 32 µg/mL (≈ 123 µM). It also gave an MIC (Haemophilus influenzae) of 16 µg/mL (≈ 61.7 µM).

Reference: ChEMBL document CHEMBL1140298, “Identification of borinic esters as inhibitors of bacterial cell growth and bacterial methyltransferases, CcrM and MenH” (2005)
